High-throughput results: PubChem, several laboratories
Only some compounds are listed: those with a hit (about 27% of all), similar ones and a draw of the others.
CYP2C9 activ: human CYP2C9 activators, primary screen, biochemical, luminescence; Cytochrome P450 2C9 (Homo sapiens), P11712; recombinant CYP2C9, luciferin-H conversion; active compounds read high; factor 1 = untreated enzyme, 0 = blocked; activation factor at 5 µM; 96,000 tested, 1.4% active;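 active means activation factor of 2 or more for CYP2C9 at a 5 µM dose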;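 further: 0 = sulfaphenazole-blocked wells and 1 = vehicle-only wells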
HIV Rev-RRE inh: HIV-1 Rev-RRE binding inhibitors, primary screen, biochemical, FRET, protein-RNA interaction; AID 704, 2007; 97,000 tested, 0.79% active; P05866; Rev peptide-RRE RNA binding; inhibition, % at 8 µM;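 active means inhibition above the screen-wide mean plus 3 SD, cut at about 35% in these data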;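 further: 0% = median DMSO wells and 100% = median Neomycin B control wells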
Target sequence (P05866 whole entry, looked up): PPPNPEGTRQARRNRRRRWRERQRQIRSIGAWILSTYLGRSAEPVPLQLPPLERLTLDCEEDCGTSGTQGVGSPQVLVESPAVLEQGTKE
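assay system = Cy5-tagged RRE RNA duplex with fluorescein-tagged Rev peptide | incubation = 5 + 15 min at 25 °C | also added = labelled Rev peptide | measure = % inhibition of FRET ratio versus controls | benchmarks = DMSO wells as 0% and neomycin B wells as 100% inhibition | measured by = FRET fluorescence readout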
CYP2C19 activ: human CYP2C19 activators, primary screen, biochemical, luminescence; AID 1025, 2008; 96,000 tested, under 10 active; recombinant CYP2C19, luciferin-H EGE luminescence; active compounds read high; 0 = fully inhibited enzyme, 1 = untreated enzyme; Cytochrome P450 2C19 (Homo sapiens), P33261; activation factor at 5 µM;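 active means activation factor of at least 2 at 5 µM in the primary screen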;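 further: 0 = wells with 2.5 mM tranylcypromine and 1 = vehicle-only wells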
Target sequence (P33261 whole entry, looked up): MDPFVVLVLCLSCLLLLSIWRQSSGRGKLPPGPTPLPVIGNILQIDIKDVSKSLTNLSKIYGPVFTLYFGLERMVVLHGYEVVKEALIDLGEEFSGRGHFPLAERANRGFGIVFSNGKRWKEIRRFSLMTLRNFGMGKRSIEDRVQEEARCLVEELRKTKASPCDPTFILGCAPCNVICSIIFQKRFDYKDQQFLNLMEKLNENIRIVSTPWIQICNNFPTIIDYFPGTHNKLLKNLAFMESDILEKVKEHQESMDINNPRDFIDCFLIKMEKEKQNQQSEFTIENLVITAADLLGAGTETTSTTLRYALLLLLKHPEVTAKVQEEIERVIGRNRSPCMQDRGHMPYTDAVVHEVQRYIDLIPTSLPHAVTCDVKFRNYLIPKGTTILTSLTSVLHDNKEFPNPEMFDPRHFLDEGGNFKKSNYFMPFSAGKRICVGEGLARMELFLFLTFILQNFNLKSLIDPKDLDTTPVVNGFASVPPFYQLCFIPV
CYP2C9 inhib: blockers of cytochrome P450 2C9 activity – biochemical, luminescence, ADME assay, primary screen; CYP2C9 Supersomes, luciferin-H conversion; 96,000 tested, 20% active; inhibition, % at 5 µM;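 active means blocking of liver enzyme CYP2C9 beyond about 50% at 5 µM, limit read from the data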
Cav32 inh: Cav3.2 calcium influx blockers – cell-based, Fluo-4 calcium fluorescence, FDSS, MLSMR library, primary screen. Voltage-dependent T-type calcium channel subunit alpha-1H (Homo sapiens), O95180. Cav3.2-expressing cells; active compounds read low. B-score at 10 µM. 100,000 tested, 4% active. AID 449739, 2010;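 active means single-dose well whose peak fluorescence ratio is a statistical outlier from its plate by either plate-standardised score or position-corrected B-score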
CYP2C19 inh: blockers of cytochrome P450 2C19 activity – biochemical, luminescence, ADME assay, primary screen; P33261; CYP2C19 Supersomes, luciferin-H EGE luminescence, 30 min; inhibition, % at 5 µM; 96,000 tested, 21% active;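 active means CYP2C19 inhibition above a set limit at 5 µM in the primary screen, cut at about 50% in these data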;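 further: plate controls were negative control wells for no effect and 2.5 mM tranylcypromine positive control for full effect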
Active calls of the source: *; · = no result shown.

SMILES | CYP2C9 activ | HIV Rev-RRE inh | CYP2C19 activ | CYP2C9 inhib | Cav32 inh | CYP2C19 inh
Cc1nc2sc(C(c3cccs3)N3CCC(C(N)=O)CC3)c(O)n2n1 (configuration not stated) | 0.7 | 3 | 1.1 | 26 | 0.49 | -8
Cc1ccc(/C=N/Nc2cccc3cccnc23)c(O)c1 | 1.1 | 2 | 1.1 | -10 | -0.075 | -6
CN1c2ccccc2C(O)=C(C(=S)Nc2ccc(F)c(Cl)c2)S1(=O)=O | 0 | 5 | 1.1 | 96* | -11* | -6
CCOC(=O)c1[nH]c(C)c(C(=O)Nc2ccccc2C)c1C | 1.1 | · | 0.4 | -11 | -0.24 | 56*
O=C(CCCC(=O)N(c1ccc2c(c1)OCCO2)C(C(=O)NC1CCCCC1)c1ccc(F)cc1)Nc1ccccn1 (configuration not stated) | 2* | -6 | 0.5 | -100 | · | 52*
O=C(NCc1n[nH]c(=S)n1-c1ccc(F)cc1)c1ccco1 | 1.1 | 5 | 0.8 | -7 | 0.39 | 20
CCc1nnc(NC(=O)c2cccc(S(=O)(=O)N(C)c3ccccc3)c2)s1 | 0.8 | 4 | 0.8 | 24 | · | 20
Cn1c(N2CCCC2)nc2c1c(=O)n(Cc1cccc(F)c1)c(=O)n2C | 0.2 | -5 | 1 | 81* | 1.6 | 2
CC(=O)Oc1ccc2c(=O)c(-c3ccccc3)c(C)oc2c1 | · | · | · | · | -4.5* | ·
CN(C)S(=O)(=O)c1cccc2nsnc12 | 0.9 | 6 | 0.8 | 12 | 0.53 | 16
CCOC(=O)c1ccccc1OCc1cc(/C=N/n2cncn2)ccc1OC | · | 4 | · | · | 0.069 | ·
COc1cccc(NC(=O)CSc2nnc(-c3ccoc3C)n2-c2ccccc2)c1 | 0.4 | 15 | 0.7 | 59* | -6.2* | 33
CCn1c(SC)nnc1-c1c[nH]c2ccccc12 | 1 | 0 | 0.3 | 4 | 0.99 | 72*
Cc1[nH]c2ccc(CNS(=O)(=O)c3ccc(S(=O)(=O)N4CCOCC4)cc3)cc2c1C | 0.3 | 5 | 0.4 | 71* | 0.2 | 64*
CCS(=O)(=O)NCc1ccc2[nH]c3c(c2c1)CCCC3 | 0.3 | 25 | 0.6 | 74* | -0.41 | 38
COc1cc(C(=O)O/N=C2\CCCc3c2ccc(OC)c3[N+](=O)[O-])cc(OC)c1OC | 1.1 | -3 | 1 | -10 | · | -5
O=S(=O)(c1ccc2c(c1)C(=NO)c1cc(S(=O)(=O)N3CCCCC3)ccc1-2)N1CCCCC1 | 1 | -2 | 0.8 | 5 | -6.4* | 21
CCCCOc1ccccc1C1C(C(N)=O)=C(C)Nc2nnnn21 (configuration not stated) | 1 | 1 | 1 | -1 | 0.99 | -2
Cn1c(=O)n(Cc2ccccc2)c(=O)c2c1nc1n2CCCN1Cc1ccccc1 | 1 | 1 | 0.8 | 1 | · | 17
CCOc1cc2[nH]c(=O)n(Cc3ccccc3)c(=O)c2cc1OCC | 1 | -6 | 0.9 | 1 | 1.2 | 11
Cc1ccc(NC(=O)CN(c2ccc3c(c2)OCO3)S(=O)(=O)c2c(C)n[nH]c2C)cc1 | · | 2 | · | · | 0.45 | ·
Cc1cc(Cl)cc(Br)c1OCCCCn1cncn1 | 0.3 | 5 | 0 | 73* | -0.073 | 98*
O=C(Cc1ccc(Cl)cc1)NCCCn1ccnc1 | 0.1 | 6 | 0 | 88* | 0.42 | 98*
COc1cc(/C=N/NC(=O)Nc2cccc3nsnc23)cc(OC)c1OC | 0.4 | 2 | 0.9 | 56* | · | 5
O=C(Cn1c(NCCO)nc2ccccc21)c1ccco1 | 1.1 | 4 | 1 | -6 | 0.36 | -4
SMILES | CYP2C9 activ | HIV Rev-RRE inh | CYP2C19 activ | CYP2C9 inhib | Cav32 inh | CYP2C19 inh
Cc1ccc2nc3c(cc2c1)c(NC(=O)C1CCCO1)nn3CC(C)C (configuration not stated) | 0.7 | 17 | 0.8 | 31 | -0.039 | 22
CCc1nnc(NC(=O)CSc2nccn2-c2cc(C)cc(C)c2)s1 | 0.4 | 5 | 0.9 | 58* | -0.025 | 13
COc1ccc(NC(=O)CSc2ncc(-c3ccc(F)cc3)n2Cc2ccco2)cc1 | · | 9 | · | · | 0.082 | ·
O=C(OC(C(=O)NCC1CCCO1)c1ccccc1F)c1ccco1 (configuration not stated) | 0.9 | 4 | 0.9 | 6 | 0.06 | 7
COc1ccc(C(CC(=O)O)NC(=O)c2ccccc2)cc1OC (configuration not stated) | 1.1 | 7 | 1.1 | -14 | · | -8
CCCCc1nc(N2CCOCC2)c(C#N)c2c1CCCC2 | 0.5 | 3 | 0.7 | 49 | -2.6 | 30
O=C(c1ccc2c(c1)OCO2)N(Cc1ccco1)C1(C(=O)NC2CCCCC2)CCCCC1 | 0.5 | -1 | 0.4 | 46 | 1.1 | 59*
Cc1nc(-c2ccc3c(c2)OCO3)cs1 | 1.1 | 8 | 0.8 | -11 | 0.03 | 18
COC(=O)c1[nH]c2ccc(F)cc2c1NC(=O)Nc1ccc(OC)cc1 | 1 | 5 | 0.9 | 3 | 0.044 | 11
CCOC(=O)c1[nH]c(C)c(C(=O)NCCc2ccc(OC)cc2)c1C | 0.3 | · | 0.7 | 72* | -0.52 | 32
Cc1cccc(Cn2cc(SCC(=O)Nc3nccs3)c3ccccc32)c1 | 0.4 | 8 | 1.1 | 60* | -4.6* | -14
COC(=O)/C(=C\Nc1ccc(Cl)c2ccccc12)c1ncc(C(F)(F)F)cc1Cl | 0.2 | 15 | 0.7 | 76* | -0.29 | 33
COc1cc(OC)cc(-c2nc(-c3ccccc3)no2)c1 | 1.2 | 6 | 1.2 | -23 | -0.67 | -18
C=C(C)COc1ccc(-c2nc(N)nc(C)c2Oc2ccccc2OC)c(O)c1 | 0.8 | 12 | 0.8 | 24 | 0.15 | 17
COc1ccc(NC(=O)c2cc(-c3cccnc3)nc3c(C)c(C)ccc23)c(OC)c1 | 0.1 | 1 | 0.2 | 86* | -1.1 | 80*
O=C1OCCC1Sc1nc2cc(Cl)ccc2s1 (configuration not stated) | 2.6* | · | 0.1 | -163 | 0.14 | 92*
CCNS(=O)(=O)c1ccc(OC)c(C)c1 | 2.7* | 5 | 0.8 | -174 | 0.11 | 24
COC(=O)C1=C2c3[nH]c4ccccc4c3CCN2C(=O)CC1 | · | · | · | · | -2 | ·
O=C(CCSc1nnc2ccc3ccccc3n12)Nc1ccc(F)cc1 | 2.1* | 1 | 0.7 | -113 | 0.74 | 31
CNC(=O)C1C(=S)NC(N)=C(C#N)C1c1ccccc1 (configuration not stated) | 0.9 | -1 | 1.1 | 14 | 0.52 | -8
O=C(Cc1ccc(S(=O)(=O)N2CCCC2)s1)Nc1nc2c(s1)CCCC2 | 0.7 | 13 | 0.8 | 30 | -3.8* | 23
